Bioassay records from PubChem BioAssay.
ASAP1 GAP inh – ASAP1 ArfGAP inhibition; Q9ULH1; ASAP1-stimulated ARF1 GTP hydrolysis, GDP FP detection; inhibition, % at 16.5 µM; 360,000 compounds, 0.19% hits; AID 624377; in the data active = inhibition above about 25%;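 note: 0% = vehicle with enzyme and substrate and 100% = no enzyme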
Target sequence (Q9ULH1 325-724 limits assumed): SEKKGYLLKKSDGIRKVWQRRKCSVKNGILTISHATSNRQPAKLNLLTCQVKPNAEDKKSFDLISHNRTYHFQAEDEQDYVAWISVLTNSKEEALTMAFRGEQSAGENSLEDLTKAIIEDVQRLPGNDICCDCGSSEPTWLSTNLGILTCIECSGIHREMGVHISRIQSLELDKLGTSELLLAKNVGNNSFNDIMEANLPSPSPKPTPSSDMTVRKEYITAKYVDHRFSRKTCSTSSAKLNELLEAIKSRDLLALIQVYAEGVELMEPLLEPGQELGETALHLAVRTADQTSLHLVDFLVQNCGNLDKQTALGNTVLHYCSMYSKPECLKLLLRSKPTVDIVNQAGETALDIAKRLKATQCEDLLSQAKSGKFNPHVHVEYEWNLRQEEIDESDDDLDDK
PAFAH1B2 inh – blocks human PAF acetylhydrolase 1b catalytic subunit 2; recombinant PAFAH1B2, FP-rhodamine activity probe, fluorescence polarization; 340,000 compounds, 1.2% hits; AID 492953; P68402; inhibition, % at 3.39 µM;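 active = inhibition above the mean of all tested compounds plus 3 SD, cut at about 24% in these data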;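 note: 0% = enzyme with DMSO and 100% = wells lacking PAFAH1B2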
pPAFAH FP inh – inhibitors of human plasma PAF acetylhydrolase (pPAFAH) | 330,000 compounds, 1.5% hits | AID 463082 | recombinant pPAFAH, FP-rhodamine probe fluorescence polarization | inhibition, % at 3.39 µM;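 active = inhibition above the mean inhibition across the screen plus 3 SD, cut at about 25% in these data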;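 note: inhibitors block binding of the rhodamine activity-based probe so polarization drops; 0% = enzyme with DMSO and 100% = wells lacking pPAFAH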
PAFAH2 inh – inhibitors of human PAFAH2; 340,000 compounds, 0.99% hits; Q99487; recombinant PAFAH2, FP-rhodamine activity probe, fluorescence polarization; inhibition, % at 3.39 µM;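 active = inhibition above the mean over all tested compounds plus 3 SD, cut at about 30% in these data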;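 note: inhibitors block probe labeling of enzyme so polarization drops; 0% = enzyme with DMSO and 100% = wells lacking PAFAH2 protein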
ARFGAP1 inhibitor – rat ARFGAP1 inhibition | AID 651572 | inhibition, % at 16.5 µM | 360,000 compounds, 0.26% hits | Q62848 | Arfgap1-stimulated ARF1 GTP hydrolysis, GDP FP detection;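 active = inhibition above a per-plate limit, mean inhibition of low control wells plus 3 SD, cut at about 25% in these data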;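 note: 0% = DMSO wells with enzyme and 100% = wells lacking Arfgap1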
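Material: rat Arfgap1 catalytic domain, aa 1-136; also added: human ARF1(Δ1-17)-GTP substrate; compound dosing: one concentration, 16.5 µM, DMSO 1.26%; incubation: GTP hydrolysis reaction 2 h at 25 °C; measured by: Tracer-displacement fluorescence polarization with EDTA stop, 620/688 nm; evaluation: % inhibition from polarization; repeats: one replicate per compound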
PAFAH1B3 inh – blocks human PAF acetylhydrolase 1B catalytic subunit 3; inhibition, % at 3.39 µM; 340,000 compounds, 0.28% hits; recombinant PAFAH1B3, FP-rhodamine probe, fluorescence polarization; AID 492972; Q15102;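 active = inhibition above the screen-wide average of all tested compounds plus 3 SD, cut at about 25% in these data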;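 note: 0% = enzyme with DMSO only and 100% = wells lacking PAFAH1B3 protein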
PAFAH2 confirm – confirmation of human PAFAH2 inhibitors | shares compounds with PAFAH2 inh | recombinant PAFAH2, FP-rhodamine activity probe, fluorescence polarization | inhibition, % at 3.39 µM | 2,300 compounds, 65% hits | AID 493030;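 active = mean inhibition over three repeats above a set limit taken from the earlier primary screen, cut at about 30% in these data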;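 note: inhibitor blocks binding of rhodamine activity probe so polarization falls; 0% = enzyme with DMSO and 100% = wells lacking PAFAH2 protein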
* hit, by the source's call; x = no result given. Most compounds without a hit are left out; they make up all but 2.7% or so of the library.

SMILES | ASAP1 GAP inh | PAFAH1B2 inh | pPAFAH FP inh | PAFAH2 inh | ARFGAP1 inhibitor | PAFAH1B3 inh | PAFAH2 confirm
O=c1c2sccc2[nH]c(=S)n1Cc1ccccc1 | 4 | 1 | 4 | 63* | 10 | 5 | 52*
CCOc1ncccc1C(=O)OCC(=O)Nc1ccc2c(c1)OCO2 | 14 | 4 | 22 | 32* | 2 | -1 | 36*
O=C(/C=C(\O)c1ccccc1)C(=O)NNC(=O)c1ccccc1 | 1 | 7 | 5 | 0 | 0 | 10 | x
C[N+](C)(C)CCOP(=O)(O)OP(=O)([O-])OC[C@H]1O[C@@H](n2ccc(N)nc2=O)[C@H](O)[C@@H]1O | x | -1 | 0 | 3 | x | 3 | x
COC(=O)c1ccccc1NC(=O)CN1C(=O)NC2(CCCCCCC2)C1=O | 4 | 3 | -4 | 85* | 12 | 0 | 6
N#C/C(=C\c1cccnc1)c1ccccn1 | 5 | 8 | 2 | -2 | 14 | 4 | x
CC1(C(=O)Nc2ccccc2Br)CCN1C(=O)Cc1ccccc1Cl (stereo not drawn) | 0 | x | x | x | 3 | x | x
CCCCS(=O)(=O)N1CCCc2nc(-c3ccc(F)cc3)ccc21 | 0 | x | x | x | -3 | x | x
COC(=O)C1=C(C)N(C)C(=NCc2ccccc2)NC1c1ccccc1C(F)(F)F (stereo not drawn) | 8 | x | x | x | 2 | x | x
O=C(NNS(=O)(=O)c1ccccc1)c1ccccc1-n1cccc1 | 2 | 3 | -5 | 9 | 9 | 5 | x
Cc1ccc(CNC(=O)COC(=O)CN2C(=O)C3CC=CCC3C2=O)cc1 (stereo not drawn) | -17 | 5 | 1 | 37* | -1 | 12 | 20
Cc1cc(Oc2cccnc2)ccc1NC(=O)Cc1c(C)[nH]c2ccccc12 | -8 | x | x | x | 2 | x | x
COc1ccc(NC(=O)N2CCN(c3nc(-c4cccc(OC)c4)cs3)CC2)cc1 | 8 | 5 | 23 | 0 | -1 | 10 | x
Cc1ccc(/C=C/C(=O)OCC(=O)NCc2cccs2)o1 | 6 | 2 | 9 | 68* | -14 | 5 | 53*
CCC(CC)C(=O)OCC(=O)Nc1cccc([N+](=O)[O-])c1 | -1 | -1 | 3 | 36* | 5 | 5 | 27
COc1cc(S(=O)(=O)Nc2ccncc2)ccc1F | -2 | 8 | 3 | 6 | 3 | -6 | x
O=C(COC(=O)/C=C/c1ccc(OC(F)F)cc1)Nc1cccc(S(=O)(=O)N2CCCC2)c1 | 2 | -5 | 3 | 34* | 1 | -13 | 37*
Cc1cc(F)ccc1-c1cc(C(=O)N2CCN(c3ccncc3)CC2)[nH]n1 | 12 | x | x | x | 10 | x | x
CC(c1ccncn1)N(C)C(=O)c1ccc2oc(Cc3ccccc3)nc2c1 (stereo not drawn) | -5 | -3 | 1 | 36* | 16 | 6 | 27
COC(=O)C1=C(C)N(Cc2ccccc2C(F)(F)F)C(=NCc2ccc3c(c2)OCO3)NC1c1ccccc1C(F)(F)F (stereo not drawn) | 16 | x | x | x | 6 | x | x
O=C(NCCc1ccccc1Cl)[C@@H]1CCCN1C(=O)[C@H](Cc1cccnc1)NC(=O)N1CCOCC1 | -4 | x | x | x | -1 | x | x
CCN(CC)S(=O)(=O)c1ccc(/C=C/C(=O)OCC(=O)NCc2cccs2)cc1 | 1 | -2 | 21 | 93* | -18 | 3 | 80*
C[C@H](O)[C@@H]1C(=O)N2CCc3c([nH]c4cccc(-c5ccccc5)c34)[C@@H]2C[C@@H]1N(C)C(=O)OCc1ccccc1 | 7 | x | x | x | 10 | x | x
O=C(COC(=O)/C=C/c1cccs1)Nc1cccc(S(=O)(=O)N2CCOCC2)c1 | 6 | 0 | 4 | 68* | -1 | 0 | 56*
Cc1ccc(S(=O)(=O)N2CCOCC2)cc1NC(=O)COC(=O)c1ccc(OCc2c(C)noc2C)cc1 | 6 | 4 | 11 | 44* | 9 | 7 | 51*
Cc1ccc(C(=O)OCC(=O)c2ccc(Br)cc2)cc1S(=O)(=O)N1CCOCC1 | 6 | 17 | x | 34* | 2 | 7 | 19
